Assay results taken from ChEMBL document CHEMBL1148265, “Synthesis and biological activity of N-aryl-2-aminothiazoles: potent pan inhibitors of cyclin-dependent kinases” (Bioorg Med Chem Lett, 2004).
pIC50: −log10 of the molar value.

Assays:
[1] = tested on: A2780; experiment: Cytotoxic effect on human ovarian (A2780) cancer cell line; type: functional, cell-based
[2] = biological target: Cyclin-dependent kinase 1/cyclin B (Homo sapiens, UniProt P06493); experiment: Inhibition of cyclin-dependent kinase 1-cyclin B; type: protein-complex assay
Outline: (§1)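 Cell-free kinase assay with the CDK/cyclin complex as enzyme. Read-out is phosphorylation of RB protein as substrate. IC50 values were reported.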

[3] = biological target: Cyclin-dependent kinase 2/cyclin E (Homo sapiens, UniProt P24941); experiment: Inhibition of Cyclin-dependent kinase 2-cyclin E; type: protein-complex assay; outline: as §1
[4] = biological target: Cyclin-dependent kinase 4/cyclin D (Homo sapiens, UniProt P11802); experiment: Inhibition of Cyclin-dependent kinase 4-cyclin D; type: protein-complex assay; outline: as §1
[5] = tested on: Mus musculus; experiment: In vivo anticancer activity of compound was determined as increase in survival time of treated groups versus untreated control against P388 murine leukemia in mice at 4 mg/kg; type: functional
Outline: (§2)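 P388 murine leukemia cells implanted ip into immunocompetent mice. Drug given ip right after implantation, then once daily for 7 days (qdx7). Efficacy read as increase in lifespan, reported as the ratio of lifespan of the treated group (T) to the control group (C) (%T/C).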

[6] = species on record: Mus musculus; experiment: Compound was tested binding to mouse serum; type: functional
Outline: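 Free versus bound fraction measured by equilibrium dialysis against mouse serum.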

[7] = tested on: Mus musculus; experiment: In vivo anticancer activity of compound was determined as increase in survival time of treated groups versus untreated control against P388 murine leukemia in mice at 90 mg/kg; type: functional; outline: as §2

CC(C)(C)c1cnc(CSc2cnc(Nc3cccnc3)s2)o1
pIC50 [1]: 7.30
pIC50 [2]: 8.00
pIC50 [3]: 8.52
pIC50 [4]: 6.89

CC(C)(C)c1cnc(CSc2cnc(NC(=O)Cc3cccnc3)s2)o1
pIC50 [1]: 6.62
pIC50 [2]: 7.10
pIC50 [3]: 8.30
pIC50 [4]: 5.96

CC(C)(CO)CNCc1ccc(Nc2ncc(SCc3ncc(C(C)(C)C)o3)s2)nc1
pIC50 [1]: 8.52
pIC50 [2]: 7.74
pIC50 [3]: 8.52
pIC50 [4]: 7.59
T/C [5]: 156%
Binding [6]: 90%

CC(C)(C)c1cnc(CSc2cnc(Nc3ccccc3)s2)o1
pIC50 [1]: 6.85
pIC50 [2]: 7.92
pIC50 [3]: 8.40
pIC50 [4]: 7.11

CC(C)(C)c1cnc(CSc2cnc(Nc3ccc(S(=O)(=O)NCCO)cc3)s2)o1
pIC50 [1]: 7.16
pIC50 [2]: 8.00
pIC50 [3]: 8.70
pIC50 [4]: 6.63
T/C [7]: 180%
Binding [6]: 97%

CC(C)(C)c1cnc(CSc2cnc(Nc3ccccn3)s2)o1
pIC50 [1]: 8.00
pIC50 [2]: 8.40
pIC50 [3]: 8.70
pIC50 [4]: 8.05
